Assay results as given in ChEMBL document CHEMBL4145462, “Nitrogen-containing ecdysteroid derivatives vs. multi-drug resistance in cancer: Preparation and antitumor activity of oximes, oxime ethers and a lactam” (Eur J Med Chem, 2018).

Tests used:
[1] = Synergistic cytotoxicity against mouse L5178 cells expressing human ABCB1 assessed as combination index at ED90 using 30:1 test compound to doxorubicin ratio after 48 hrs by MTT-based checkerboard microplate method; format: functional
In short: (§1)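 Checkerboard microplate combinations of compound with doxorubicin at constant molar ratios. 5 × 10^4 cells/well in McCoy's 5A, 48 h at 37°C, 5% CO2. MTT added to 0.5 mg/mL final for 4 h, SDS/HCl overnight, OD read at 540 and 630 nm. Combination indices derived per ratio for 50%, 75% and 90% growth inhibition by median-effect analysis.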

[2] = Synergistic cytotoxicity against mouse L5178 cells assessed as combination index at ED90 using 75:1 test compound to doxorubicin ratio after 48 hrs by MTT-based checkerboard microplate method; format: functional; in short: as §1
[3] = Synergistic cytotoxicity against mouse L5178 cells assessed as combination index at ED50 using 600:1 test compound to doxorubicin ratio after 48 hrs by MTT-based checkerboard microplate method; format: functional; in short: as §1
[4] = Synergistic cytotoxicity against mouse L5178 cells expressing human ABCB1 assessed as combination index at ED75 using 15:1 test compound to doxorubicin ratio after 48 hrs by MTT-based checkerboard microplate method; format: functional; in short: as §1
[5] = Synergistic cytotoxicity against mouse L5178 cells expressing human ABCB1 assessed as combination index at ED50 using 60:1 test compound to doxorubicin ratio after 48 hrs by MTT-based checkerboard microplate method; format: functional; in short: as §1
[6] = Synergistic cytotoxicity against mouse L5178 cells assessed as combination index at ED90 using 37.5:1 test compound to doxorubicin ratio after 48 hrs by MTT-based checkerboard microplate method; format: functional; in short: as §1
[7] = Synergistic cytotoxicity against mouse L5178 cells assessed as combination index at ED75 using 300:1 test compound to doxorubicin ratio after 48 hrs by MTT-based checkerboard microplate method; format: functional; in short: as §1
[8] = Synergistic cytotoxicity against mouse L5178 cells expressing human ABCB1 assessed as combination index at ED90 using 15:1 test compound to doxorubicin ratio after 48 hrs by MTT-based checkerboard microplate method; format: functional; in short: as §1
[9] = tested on: HeLa; experiment: Antiproliferative activity against human HeLa cells after 72 hrs by MTT assay; format: functional, cell-based
In short: (§2)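 Cells grown in MEM with 10% FCS, 1% non-essential amino acids and 1% penicillin-streptomycin. Seeded at 5000 cells/well, exposed to 0.1–30.0 µM compound for 72 h. MTT (5 mg/ml solution) was then added for 4 h, formazan dissolved in DMSO, and absorbance read at 545 nm. Cisplatin served as positive control. IC50 came from sigmoidal dose–response fits (log inhibitor vs normalized response, variable slope).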

[10] = Synergistic cytotoxicity against mouse L5178 cells assessed as combination index at ED50 using 300:1 test compound to doxorubicin ratio after 48 hrs by MTT-based checkerboard microplate method; format: functional; in short: as §1
[11] = Synergistic cytotoxicity against mouse L5178 cells expressing human ABCB1 assessed as combination index at ED50 using 30:1 test compound to doxorubicin ratio after 48 hrs by MTT-based checkerboard microplate method; format: functional; in short: as §1
[12] = Synergistic cytotoxicity against mouse L5178 cells assessed as combination index at ED90 using 150:1 test compound to doxorubicin ratio after 48 hrs by MTT-based checkerboard microplate method; format: functional; in short: as §1
[13] = Synergistic cytotoxicity against mouse L5178 cells expressing human ABCB1 assessed as combination index at ED75 using 30:1 test compound to doxorubicin ratio after 48 hrs by MTT-based checkerboard microplate method; format: functional; in short: as §1
[14] = Synergistic cytotoxicity against mouse L5178 cells assessed as combination index at ED90 using 300:1 test compound to doxorubicin ratio after 48 hrs by MTT-based checkerboard microplate method; format: functional; in short: as §1
[15] = target: T1, ABCB1 (P-glycoprotein) (Homo sapiens, UniProt P08183); experiment: Inhibition of human ABCB1 expressed in mouse L5178 cells assessed as increase in rhodamine-123 accumulation at 2 uM after 10 mins by flow cytometric analysis relative to control; format: cell-based; conditions: mouse L5178 cells expressing human ABCB1, probe rhodamine-123
T1 sequence (P08183 whole entry): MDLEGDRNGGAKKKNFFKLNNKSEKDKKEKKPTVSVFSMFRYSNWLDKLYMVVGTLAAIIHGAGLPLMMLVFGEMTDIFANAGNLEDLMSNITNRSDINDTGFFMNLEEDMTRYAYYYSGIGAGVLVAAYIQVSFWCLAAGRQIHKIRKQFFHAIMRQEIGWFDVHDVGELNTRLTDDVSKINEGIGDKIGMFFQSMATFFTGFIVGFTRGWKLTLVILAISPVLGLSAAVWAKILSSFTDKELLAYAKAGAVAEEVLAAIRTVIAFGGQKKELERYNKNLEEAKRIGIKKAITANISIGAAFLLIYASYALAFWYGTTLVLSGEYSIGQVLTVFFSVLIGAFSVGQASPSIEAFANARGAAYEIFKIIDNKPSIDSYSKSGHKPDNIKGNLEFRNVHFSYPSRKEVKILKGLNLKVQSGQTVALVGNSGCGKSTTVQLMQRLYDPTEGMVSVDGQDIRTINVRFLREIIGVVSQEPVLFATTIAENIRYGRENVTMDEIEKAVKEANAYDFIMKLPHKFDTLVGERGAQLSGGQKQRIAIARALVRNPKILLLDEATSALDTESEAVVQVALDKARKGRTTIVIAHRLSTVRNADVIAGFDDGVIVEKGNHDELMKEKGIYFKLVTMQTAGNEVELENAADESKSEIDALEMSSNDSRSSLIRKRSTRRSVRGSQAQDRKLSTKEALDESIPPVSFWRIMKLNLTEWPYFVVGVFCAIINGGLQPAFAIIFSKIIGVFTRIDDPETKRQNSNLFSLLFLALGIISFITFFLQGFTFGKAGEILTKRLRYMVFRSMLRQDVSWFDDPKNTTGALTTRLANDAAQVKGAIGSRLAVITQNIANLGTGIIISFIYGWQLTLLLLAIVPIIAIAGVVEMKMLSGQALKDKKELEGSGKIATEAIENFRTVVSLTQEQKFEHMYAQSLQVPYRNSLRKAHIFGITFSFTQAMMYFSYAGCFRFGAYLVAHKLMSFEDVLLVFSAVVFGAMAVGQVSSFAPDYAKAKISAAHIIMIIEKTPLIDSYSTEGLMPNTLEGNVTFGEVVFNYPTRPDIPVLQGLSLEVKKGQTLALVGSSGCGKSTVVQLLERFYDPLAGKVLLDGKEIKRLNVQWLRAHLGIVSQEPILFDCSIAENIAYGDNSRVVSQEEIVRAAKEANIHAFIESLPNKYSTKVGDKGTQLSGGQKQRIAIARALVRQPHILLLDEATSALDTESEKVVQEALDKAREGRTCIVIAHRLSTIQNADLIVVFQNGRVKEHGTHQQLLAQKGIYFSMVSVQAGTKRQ
In short: (§3)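 Cells at 2 × 10^6/mL were preincubated 10 min with compound. Rhodamine 123 then added to 5.2 µM final, 20 min at 37 °C. Cells washed twice in PBS, resuspended and read by flow cytometry. Percent inhibition was scaled between MDR-cell accumulation (0%) and parental L5178 accumulation (100%). Controls: 100 nM tariquidar (positive) and 2% DMSO (negative).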

[16] = target: T1, ABCB1 (P-glycoprotein); experiment: Inhibition of human ABCB1 expressed in mouse L5178 cells assessed as increase in rhodamine-123 accumulation at 20 uM after 10 mins by flow cytometric analysis relative to control; format: cell-based; conditions: mouse L5178 cells expressing human ABCB1, probe rhodamine-123; in short: as §3
[17] = Synergistic cytotoxicity against mouse L5178 cells assessed as combination index at ED75 using 150:1 test compound to doxorubicin ratio after 48 hrs by MTT-based checkerboard microplate method; format: functional; in short: as §1
[18] = Synergistic cytotoxicity against mouse L5178 cells expressing human ABCB1 assessed as combination index at ED90 using 60:1 test compound to doxorubicin ratio after 48 hrs by MTT-based checkerboard microplate method; format: functional; in short: as §1
[19] = Synergistic cytotoxicity against mouse L5178 cells assessed as combination index at ED75 using 37.5:1 test compound to doxorubicin ratio after 48 hrs by MTT-based checkerboard microplate method; format: functional; in short: as §1
[20] = tested on: SiHa; experiment: Antiproliferative activity against human SiHa cells after 72 hrs by MTT assay; format: functional, cell-based; in short: as §2
[21] = Cytotoxicity against mouse L5178 cells expressing human ABCB1 after 48 hrs by MTT assay; format: functional, cell-based; conditions: L5178, 48 h
In short: (§4)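 Parental mouse lymphoma L5178 and the MDR line made by pHa MDR1/A retrovirus transfection, selected with 60 µg/L colchicine. Grown in McCoy's 5A with horse serum at 37°C, 5% CO2. 5 x 10^4 cells/well, serial compound dilutions, 48 h. MTT added to 0.5 mg/mL final for 4 h, then 10% SDS in 0.01 M HCl overnight, OD read at 540 and 630 nm. IC50 taken as median cytotoxic activity (Dm) from control lanes of checkerboard plates, n=2.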

[22] = Synergistic cytotoxicity against mouse L5178 cells assessed as combination index at ED75 using 600:1 test compound to doxorubicin ratio after 48 hrs by MTT-based checkerboard microplate method; format: functional; in short: as §1
[23] = tested on: MDA-MB-231; experiment: Antiproliferative activity against human MDA-MB-231 cells after 72 hrs by MTT assay; format: functional, cell-based; conditions: MDA-MB-231, 72 h; in short: as §2
[24] = Synergistic cytotoxicity against mouse L5178 cells expressing human ABCB1 assessed as combination index at ED50 using 15:1 test compound to doxorubicin ratio after 48 hrs by MTT-based checkerboard microplate method; format: functional; in short: as §1
[25] = Synergistic cytotoxicity against mouse L5178 cells expressing human ABCB1 assessed as combination index at ED90 using 7.5:1 test compound to doxorubicin ratio after 48 hrs by MTT-based checkerboard microplate method; format: functional; in short: as §1
[26] = Synergistic cytotoxicity against mouse L5178 cells assessed as combination index at ED90 using 600:1 test compound to doxorubicin ratio after 48 hrs by MTT-based checkerboard microplate method; format: functional; in short: as §1
[27] = Synergistic cytotoxicity against mouse L5178 cells assessed as combination index at ED50 using 75:1 test compound to doxorubicin ratio after 48 hrs by MTT-based checkerboard microplate method; format: functional; in short: as §1
[28] = Synergistic cytotoxicity against mouse L5178 cells expressing human ABCB1 assessed as combination index at ED75 using 60:1 test compound to doxorubicin ratio after 48 hrs by MTT-based checkerboard microplate method; format: functional; in short: as §1
[29] = Synergistic cytotoxicity against mouse L5178 cells assessed as combination index at ED50 using 37.5:1 test compound to doxorubicin ratio after 48 hrs by MTT-based checkerboard microplate method; format: functional; in short: as §1
[30] = Synergistic cytotoxicity against mouse L5178 cells expressing human ABCB1 assessed as combination index at ED50 using 7.5:1 test compound to doxorubicin ratio after 48 hrs by MTT-based checkerboard microplate method; format: functional; in short: as §1
[31] = tested on: MCF7; experiment: Antiproliferative activity against human MCF7 cells after 72 hrs by MTT assay; format: functional, cell-based; conditions: MCF7, 72 h; in short: as §2
[32] = Synergistic cytotoxicity against mouse L5178 cells assessed as combination index at ED50 using 150:1 test compound to doxorubicin ratio after 48 hrs by MTT-based checkerboard microplate method; format: functional; in short: as §1
[33] = Cytotoxicity against mouse L5178 cells after 48 hrs by MTT assay; format: functional, cell-based; conditions: L5178, 48 h; in short: as §4
[34] = Synergistic cytotoxicity against mouse L5178 cells expressing human ABCB1 assessed as combination index at ED75 using 7.5:1 test compound to doxorubicin ratio after 48 hrs by MTT-based checkerboard microplate method; format: functional; in short: as §1
[35] = Synergistic cytotoxicity against mouse L5178 cells assessed as combination index at ED75 using 75:1 test compound to doxorubicin ratio after 48 hrs by MTT-based checkerboard microplate method; format: functional; in short: as §1

## CC(C)(O)CC[C@H]1OC(C)(C)O[C@]1(C)[C@H]1CC[C@@]2(O)C3=C/C(=N\OC(C)(C)C)[C@@H]4C[C@H]5OC(C)(C)O[C@H]5C[C@]4(C)[C@H]3CC[C@]12C
[1]
  CI: 0.36
[2]
  CI: 0.8
[3]
  CI: 1
[4]
  CI: 0.23
[5]
  CI: 0.38
[6]
  CI: 0.7
[7]
  CI: 0.98
[8]
  CI: 0.25
[9]
  IC50: 8.43 µM
[10]
  CI: 0.91
[11]
  CI: 0.27
[12]
  CI: 1.26
[13]
  CI: 0.29
[14]
  CI: 1.06
[15]
  inhibition at 10 min, 2 µM: 38.8%
[16]
  inhibition at 10 min, 20 µM: 112%
[17]
  CI: 0.91
[18]
  CI: 0.53
[19]
  CI: 0.63
[20]
  IC50: 16.1 µM
[21]
  IC50: 29.1 µM
[22]
  CI: 1.3
[23]
  IC50: 12.4 µM
[24]
  CI: 0.66
[25]
  CI: 0.17
[26]
  CI: 1.7
[27]
  CI: 0.56
[28]
  CI: 0.44
[29]
  CI: 0.58
[30]
  CI: 0.3
[31]
  IC50: 11.1 µM
[32]
  CI: 0.24
[33]
  IC50: 28.1 µM
[34]
  CI: 0.2
[35]
  CI: 0.67
